Consider one compound from ChEMBL document CHEMBL4699596, “Therapeutic Targeting of MMP-12 for the Treatment of Chronic Obstructive Pulmonary Disease” (J Med Chem, 2020).

In data set [1] the target is T1, Macrophage metalloelastase (Homo sapiens, UniProt P39900). The data set is described as follows: Potency index, ratio of MMP408 IC50 to test compound IC50 for inhibition of recombinant human MMP12 catalytic domain (Gly106 to Gly263 residues) expressed in Escherichia coli BL21 Codon Plus cells.
Target sequence in this assay (P39900 106-470 limits assumed): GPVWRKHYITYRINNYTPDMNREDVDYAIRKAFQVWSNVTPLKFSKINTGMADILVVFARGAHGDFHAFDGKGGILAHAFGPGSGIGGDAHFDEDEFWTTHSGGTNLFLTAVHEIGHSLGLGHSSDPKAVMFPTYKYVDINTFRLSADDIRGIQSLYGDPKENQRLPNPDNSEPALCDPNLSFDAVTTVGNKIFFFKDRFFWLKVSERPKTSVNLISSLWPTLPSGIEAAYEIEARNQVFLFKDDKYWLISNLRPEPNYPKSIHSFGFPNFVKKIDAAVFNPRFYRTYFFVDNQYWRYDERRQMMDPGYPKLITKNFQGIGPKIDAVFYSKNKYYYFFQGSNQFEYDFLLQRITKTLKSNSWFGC
Data set [2] in a line: Half life in Balb/c mouse at 30 mg/kg, ip by LC-MS/MS analysis. In kind it is ADME, organism-based. As to conditions: in vivo. The gist of the method:
(§1)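 Single i.p. dose of 30 mg/kg to 5 Balb-C mice (22–26 g) in 10% DMSO, 40% PEG400, 10% (2-hydroxypropyl)-β-cyclodextrin in PBS. Retro-orbital blood taken at 30 min, 1, 2, 4, 8 and 24 h. Plasma drug measured by extraction and LC/MS against a calibration curve of purified agent.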

Data set [3] is described as follows: Tmax in Balb/c mouse at 30 mg/kg, ip by LC-MS/MS analysis. As to conditions: in vivo. In kind it is ADME, organism-based. A digest of the protocol:
as §1

For data set [4], the target named is T1, Macrophage metalloelastase. Briefly: Inhibition of recombinant human MMP12 catalytic domain (Gly106 to Gly263 residues) expressed in Escherichia coli BL21 Codon Plus cells using 5-FAM/QXL520 FRET peptide as substrate preincubated for 15 mins followed by substrate addition and measured at 3 mins interval for 60 mins by fluorescence assay.
Target sequence in this assay (P39900 whole entry, the tested form may be a part): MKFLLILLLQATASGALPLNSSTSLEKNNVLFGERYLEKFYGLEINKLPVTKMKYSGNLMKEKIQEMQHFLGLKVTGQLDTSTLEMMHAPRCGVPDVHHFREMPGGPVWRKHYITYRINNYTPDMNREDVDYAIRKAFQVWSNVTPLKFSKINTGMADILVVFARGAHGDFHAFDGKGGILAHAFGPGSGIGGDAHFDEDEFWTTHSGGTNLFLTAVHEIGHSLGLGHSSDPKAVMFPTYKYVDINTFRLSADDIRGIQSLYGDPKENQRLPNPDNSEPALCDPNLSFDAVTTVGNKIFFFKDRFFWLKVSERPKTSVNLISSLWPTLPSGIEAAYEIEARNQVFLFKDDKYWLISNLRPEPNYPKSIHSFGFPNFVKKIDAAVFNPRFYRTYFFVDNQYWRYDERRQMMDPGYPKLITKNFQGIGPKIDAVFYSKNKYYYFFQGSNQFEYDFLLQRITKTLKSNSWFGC
Data set [5] has as its system Mus musculus. The data set is described as follows: Protection against porcine elastase-induced emphysema in ip dosed C57BL/6 mouse model assessed as decrease in emphysema-like pathology administered once daily for 7 days measured 21 days post initial elastase instillation by H and E staining based light microscopic analysis. In kind it is functional, organism-based. As to conditions: time 19.0 day. The gist of the method: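 Male and female C57BL/6 mice, 6–8 weeks, given one intranasal dose of 0.9 U porcine pancreatic elastase in 50 μl PBS (saline controls). From day 2, daily i.p. vehicle or inhibitor for 7 days. At day 21 lungs formalin-inflated at 20 cm pressure, paraffin-embedded, H&E-stained and imaged at 10x. Mean linear intercept = line length/alveolar wall intersections. Two-way ANOVA with Tukey.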

The target of data set [6] is Collagenase 3 (Homo sapiens) (UniProt P45452). The data set is described as follows: Inhibition of recombinant human 6His-tagged MMP13 catalytic domain (104 to 274 residues) expressed in Escherichia coli at 4 to 25 nM using 5-FAM/QXL520 FRET peptide as substrate preincubated for 15 mins followed by substrate addition and measured at 3 mins interval for 60 mins by fluorescence assay. As to conditions: dose nM 4-25, time 75.0 min. A digest of the protocol: (§2)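 Catalytic domains, 10 ng enzyme, preincubated with inhibitor 15 min at RT. FRET substrate (SensoLyte 520 kit) then added, fluorescence read every 3 min for 60 min. Inhibitors at 25 nM or 4 nM; percent inhibition reported.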

Data set [7] addresses T2, Interstitial collagenase (Homo sapiens) (UniProt P03956).
T2 sequence (whole entry): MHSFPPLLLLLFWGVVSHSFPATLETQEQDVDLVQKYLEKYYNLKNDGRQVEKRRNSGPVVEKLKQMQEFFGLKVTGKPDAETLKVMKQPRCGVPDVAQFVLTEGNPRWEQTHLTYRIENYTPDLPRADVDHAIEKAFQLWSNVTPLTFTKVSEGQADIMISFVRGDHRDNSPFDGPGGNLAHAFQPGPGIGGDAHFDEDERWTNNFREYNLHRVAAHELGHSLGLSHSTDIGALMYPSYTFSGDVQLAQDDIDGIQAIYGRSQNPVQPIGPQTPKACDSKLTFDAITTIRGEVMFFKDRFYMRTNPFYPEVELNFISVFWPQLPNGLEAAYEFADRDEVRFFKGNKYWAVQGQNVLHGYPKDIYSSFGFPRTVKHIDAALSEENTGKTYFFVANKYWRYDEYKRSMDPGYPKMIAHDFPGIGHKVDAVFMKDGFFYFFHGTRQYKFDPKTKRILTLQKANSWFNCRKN
Briefly: Inhibition of recombinant human 6His-tagged MMP1 catalytic domain (106 to 261 residues) expressed in Escherichia coli at 4 to 25 nM using 5-FAM/QXL520 FRET peptide as substrate preincubated for 15 mins followed by substrate addition and measured at 3 mins interval for 60 mins by fluorescence assay. The conditions noted are these: dose nM 4-25, time 75.0 min. The gist of the method: as §2

For data set [8], the system named is Mus musculus. Briefly: Protection against porcine elastase-induced emphysema in ip dosed C57BL/6 mouse model assessed as effect on total BALF cellularity/influx administered once daily for 7 days measured 21 days post initial elastase instillation. As to conditions: time 19.0 day. Type of data set: functional, organism-based. The gist of the method:
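Same elastase and dosing scheme as line 10 (C57BL/6, intranasal 0.9 U PPE, daily i.p. for 7 days from day 2). At day 21 BAL cell pellet taken up in 200 μl PBS and counted on a hemocytometer. Cytospin differentials of 300 cells per slide. Two-way ANOVA with Tukey post-hoc.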

Data set [9] deals with Matrix metalloproteinase-14 (Homo sapiens) (UniProt P50281). Briefly: Inhibition of recombinant human His-tagged MMP14 expressed in Escherichia coli at 4 to 25 nM using 5-FAM/QXL520 FRET peptide as substrate preincubated for 15 mins followed by substrate addition and measured at 3 mins interval for 60 mins by fluorescence assay. As to conditions: dose nM 4-25, time 75.0 min. A digest of the protocol:
as §2

Data set [10] can be described thus: Ratio of Cmax in Balb/c mouse at 30 mg/kg, ip to IC90 for inhibition of recombinant human MMP12 catalytic domain (Gly106 to Gly263 residues) expressed in Escherichia coli BL21 Codon Plus cells. Type of data set: organism-based. The conditions noted are these: in vivo.
For data set [11], the target named is Matrix metalloproteinase-9 (Homo sapiens) (UniProt P14780). The data set is described as follows: Inhibition of recombinant human 6His-tagged MMP9 catalytic domain (112 to 445 residues) expressed in Escherichia coli at 4 to 25 nM using 5-FAM/QXL520 FRET peptide as substrate preincubated for 15 mins followed by substrate addition and measured at 3 mins interval for 60 mins by fluorescence assay. The conditions noted are these: dose nM 4-25, time 75.0 min. The gist of the method:
as §2

A short description of data set [12]: Cmax in Balb/c mouse at 30 mg/kg, ip by LC-MS/MS analysis. In kind it is ADME, organism-based. On the set-up: route intraperitoneal, dose 30 mg/kg. As to conditions: in vivo. The gist of the method:
as §1

For data set [13], the target named is Stromelysin-1 (Homo sapiens) (UniProt P08254). The data set is described as follows: Inhibition of recombinant human His-tagged MMP3 catalytic domain (Pro19 to Glu271 residues) expressed in Escherichia coli at 4 to 25 nM using 5-FAM/QXL520 FRET peptide as substrate preincubated for 15 mins followed by substrate addition and measured at 3 mins interval for 60 mins by fluorescence assay. The conditions noted are these: dose nM 4-25, time 75.0 min. A digest of the protocol:
as §2

Structures are written as SMILES. pIC50: −log10 of the molar value. Calls of active or inactive are those of the source. No cut-off for these calls is given here. A value given as a limit tells only on which side of the number the result lay.

Sequence of Stromelysin-1 (Homo sapiens) (P08254 100-477 limits assumed): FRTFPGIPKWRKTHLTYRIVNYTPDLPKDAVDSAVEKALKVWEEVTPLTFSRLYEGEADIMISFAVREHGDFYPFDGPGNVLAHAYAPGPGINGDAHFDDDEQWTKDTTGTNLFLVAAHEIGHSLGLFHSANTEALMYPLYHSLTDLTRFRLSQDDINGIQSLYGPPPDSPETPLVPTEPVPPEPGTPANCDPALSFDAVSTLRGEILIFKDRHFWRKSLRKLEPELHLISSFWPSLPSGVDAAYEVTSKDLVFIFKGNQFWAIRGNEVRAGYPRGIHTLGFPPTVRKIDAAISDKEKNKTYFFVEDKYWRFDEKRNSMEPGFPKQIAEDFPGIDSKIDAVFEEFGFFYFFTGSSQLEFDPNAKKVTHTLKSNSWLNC
Sequence of Matrix metalloproteinase-9 (Homo sapiens) (P14780 whole entry, the tested form may be a part): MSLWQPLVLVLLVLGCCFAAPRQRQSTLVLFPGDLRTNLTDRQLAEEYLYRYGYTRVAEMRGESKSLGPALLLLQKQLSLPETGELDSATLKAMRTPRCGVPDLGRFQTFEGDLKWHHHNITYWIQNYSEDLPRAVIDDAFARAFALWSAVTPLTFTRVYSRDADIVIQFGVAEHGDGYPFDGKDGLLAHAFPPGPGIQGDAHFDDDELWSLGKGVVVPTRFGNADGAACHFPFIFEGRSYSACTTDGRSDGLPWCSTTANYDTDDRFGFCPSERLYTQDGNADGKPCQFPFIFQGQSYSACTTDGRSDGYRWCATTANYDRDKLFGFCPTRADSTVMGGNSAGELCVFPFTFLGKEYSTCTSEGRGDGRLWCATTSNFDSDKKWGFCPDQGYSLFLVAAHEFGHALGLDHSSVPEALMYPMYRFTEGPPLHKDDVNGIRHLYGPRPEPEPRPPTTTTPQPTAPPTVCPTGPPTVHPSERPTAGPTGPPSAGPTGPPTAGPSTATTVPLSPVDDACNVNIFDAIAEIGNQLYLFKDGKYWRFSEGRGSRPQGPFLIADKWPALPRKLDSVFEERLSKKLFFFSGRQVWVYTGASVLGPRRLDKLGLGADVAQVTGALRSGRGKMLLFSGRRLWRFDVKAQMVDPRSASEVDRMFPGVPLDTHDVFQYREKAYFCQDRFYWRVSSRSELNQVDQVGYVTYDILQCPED

For the compound `COc1ccc(CC[C@@H](NC(=O)[C@H](CCCc2ccccc2)NC(=O)CN2CCOCC2)C(=O)N[C@H](Cc2ccc(C)cc2)C(=O)NO)cc1`, the Ratio IC50 in data set [1] is greater than 5. In data set [2], the half-life (in general, how long it takes for the measured level to halve) was 5 h. In addition, the Tmax – broadly, the time at which the peak concentration occurs – in data set [3] was determined as 2 h. In addition, the negative-log IC50 (pIC50) – broadly, the IC50 on a negative log10 scale, so that one unit is a factor of ten – in [4] is 8.35. The result in the data set on Mus musculus [5] was Active. For the same compound, the inhibition entry in [6], in [7], in [9] and in [11] was “inactive” each time. Besides, in the data set with Mus musculus [8], the result was inactive. Besides, in [10], the Ratio was greater than 20. The maximum concentration (Cmax) (commonly the peak of the concentration-time curve) in [12] stood at 580 nM. Moreover, the inhibition entry in data set [13] is “Active”.
